Data taken from ChEMBL document CHEMBL4152228, “Structural-based design, synthesis, and antitumor activity of novel alloxazine analogues with potential selective kinase inhibition” (Eur J Med Chem, 2018).

What was measured:
[1] = test system: MCF7; test: Induction of apoptosis in human MCF7 cells assessed as viable cells at 10 uM after 72 hrs by annexin V-FITC/propidium iodide staining-based flow cytometric method (reference value: 76%); format: functional; conditions: MCF7, 72 h, read-out: Activity
[2] = test system: K562; test: Antiproliferative activity against human K562 cells after 72 hrs by MTT assay; format: functional, cell-based; conditions: K562, 72 h
[3] = test system: MCF7; test: Induction of apoptosis in human MCF7 cells assessed as late apoptotic cells at 10 uM after 72 hrs by annexin V-FITC/propidium iodide staining-based flow cytometric method (reference value: 2.6%); format: functional
[4] = Antiproliferative activity against human WM793B cells after 72 hrs by MTT assay; format: functional, cell-based
Summary of the method: (§1)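 MTT viability assay. Cells grown in RPMI-1640 with 10% heat-inactivated FBS, L-glutamine and 1% penicillin/streptomycin, used within 20 passages. Seeded at 5×10^3 cells/well, left overnight at 37 °C, then exposed to final concentrations of 0.005–50 µM (0.1% DMSO) for up to 72 h. MTT added for 3 h, formazan dissolved in DMSO, absorbance read at 550 nm. IC50 derived relative to untreated controls.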

[5] = test system: MCF7; test: Induction of apoptosis in human MCF7 cells assessed as increase of early apoptotic cells after 72 hrs by annexin V-FITC/propidium iodide staining-based flow cytometric method; format: functional, cell-based
Summary of the method: (§2)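 MCF-7 cells treated 72 h at final 1, 5, 10 µM, then annexin V-FITC/PI stained in pH 7.4 HEPES binding buffer and analysed by flow cytometry. Early or late apoptotic cell fraction expressed as percent change versus vehicle control: (sample − control)/control × 100. Triplicates.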

[6] = test system: MCF7; test: Induction of apoptosis in human MCF7 cells assessed as late apoptotic cells at 1 uM after 72 hrs by annexin V-FITC/propidium iodide staining-based flow cytometric method (reference value: 2.6%); format: functional
[7] = test system: MCF7; test: Induction of apoptosis in human MCF7 cells assessed as early apoptotic cells at 5 uM after 72 hrs by annexin V-FITC/propidium iodide staining-based flow cytometric method (reference value: 9%); format: functional
[8] = test system: MCF7; test: Ratio of increase in late apoptotic cells to early apoptotic cells in human MCF7 cells at 10 uM after 72 hrs by annexin V-FITC/propidium iodide staining-based flow cytometric method; format: functional
[9] = test system: MCF7; test: Induction of apoptosis in human MCF7 cells assessed as necrotic cells at 10 uM after 72 hrs by annexin V-FITC/propidium iodide staining-based flow cytometric method (reference value: 12.6%); format: functional
[10] = test system: MCF7; test: Induction of apoptosis in human MCF7 cells assessed as early apoptotic cells at 10 uM after 72 hrs by annexin V-FITC/propidium iodide staining-based flow cytometric method (reference value: 9%); format: functional
[11] = test system: MCF7; test: Induction of apoptosis in human MCF7 cells assessed as viable cells at 1 uM after 72 hrs by annexin V-FITC/propidium iodide staining-based flow cytometric method (reference value: 76%); format: functional; conditions: MCF7, 72 h, read-out: Activity
[12] = test system: MCF7; test: Induction of apoptosis in human MCF7 cells assessed as viable cells at 5 uM after 72 hrs by annexin V-FITC/propidium iodide staining-based flow cytometric method (reference value: 76%); format: functional; conditions: MCF7, 72 h, read-out: Activity
[13] = test system: MCF7; test: Antiproliferative activity against human MCF7 cells after 72 hrs by MTT assay; format: functional, cell-based; conditions: MCF7, 72 h; summary of the method: as §1
[14] = test system: MCF7; test: Induction of apoptosis in human MCF7 cells assessed as necrotic cells at 5 uM after 72 hrs by annexin V-FITC/propidium iodide staining-based flow cytometric method (reference value: 12.6%); format: functional
[15] = test system: HCT-116; test: Antiproliferative activity against human HCT116 cells after 72 hrs by MTT assay; format: functional, cell-based; conditions: HCT-116, 72 h; summary of the method: as §1
[16] = test system: MCF7; test: Induction of apoptosis in human MCF7 cells assessed as necrotic cells at 1 uM after 72 hrs by annexin V-FITC/propidium iodide staining-based flow cytometric method (reference value: 12.6%); format: functional
[17] = test system: MCF7; test: Induction of apoptosis in human MCF7 cells assessed as increase of early apoptotic cells at 1 to 10 uM after 72 hrs by annexin V-FITC/propidium iodide staining-based flow cytometric method relative to control; format: functional; summary of the method: as §2
[18] = test system: A2780; test: Antiproliferative activity against human A2780 cells after 72 hrs by MTT assay; format: functional, cell-based; conditions: A2780, 72 h; summary of the method: as §1
[19] = test system: MCF7; test: Induction of apoptosis in human MCF7 cells assessed as late apoptotic cells at 5 uM after 72 hrs by annexin V-FITC/propidium iodide staining-based flow cytometric method (reference value: 2.6%); format: functional
[20] = test system: MCF7; test: Induction of apoptosis in human MCF7 cells assessed as early apoptotic cells at 1 uM after 72 hrs by annexin V-FITC/propidium iodide staining-based flow cytometric method (reference value: 9%); format: functional
[21] = test system: MCF7; test: Induction of apoptosis in human MCF7 cells assessed as increase of late apoptotic cells at 10 uM after 72 hrs by annexin V-FITC/propidium iodide staining-based flow cytometric method relative to control; format: functional; summary of the method: as §2
[22] = test system: MCF7; test: Induction of apoptosis in human MCF7 cells assessed as increase of early apoptotic cells at 1 uM after 72 hrs by annexin V-FITC/propidium iodide staining-based flow cytometric method relative to control; format: functional
[23] = molecular target: Mitogen-activated protein kinase 8 (Homo sapiens) (UniProt P45983); test: Inhibition of JNK1 (unknown origin) at 10 uM by [33P]-ATP radiometric assay
Sequence of Mitogen-activated protein kinase 8 (Homo sapiens) (P45983 whole entry): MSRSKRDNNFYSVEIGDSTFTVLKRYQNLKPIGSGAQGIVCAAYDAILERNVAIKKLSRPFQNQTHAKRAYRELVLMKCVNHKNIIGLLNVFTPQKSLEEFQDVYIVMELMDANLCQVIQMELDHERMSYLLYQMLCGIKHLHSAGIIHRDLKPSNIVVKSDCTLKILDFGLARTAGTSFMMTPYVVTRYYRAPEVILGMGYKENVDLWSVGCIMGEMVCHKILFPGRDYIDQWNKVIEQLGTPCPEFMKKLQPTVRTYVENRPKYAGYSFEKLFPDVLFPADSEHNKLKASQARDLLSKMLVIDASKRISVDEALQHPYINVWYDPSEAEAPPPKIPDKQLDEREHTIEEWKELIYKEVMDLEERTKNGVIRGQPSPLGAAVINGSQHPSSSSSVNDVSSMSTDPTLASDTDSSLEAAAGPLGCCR
Summary of the method: (§3)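 Radiometric kinase profiling: purified recombinant kinase (~10–50 nM final) with substrate, assay buffer and compound at 10 µM (control 10% DMSO). Started with 33P-ATP (50 µM stock, 0.8 µCi), run 30 min at ambient temperature, then spotted onto P81 phosphocellulose and washed in 1% phosphoric acid. Scintillation counted, no-substrate blank subtracted, single measurement, result given as % change versus control.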

[24] = molecular target: Protein kinase C beta type (Homo sapiens) (UniProt P05771); test: Inhibition of PCK-beta2 (unknown origin) at 10 uM by [33P]-ATP radiometric assay; summary of the method: as §3
Sequence of Protein kinase C beta type (Homo sapiens) (P05771 2-671 limits assumed): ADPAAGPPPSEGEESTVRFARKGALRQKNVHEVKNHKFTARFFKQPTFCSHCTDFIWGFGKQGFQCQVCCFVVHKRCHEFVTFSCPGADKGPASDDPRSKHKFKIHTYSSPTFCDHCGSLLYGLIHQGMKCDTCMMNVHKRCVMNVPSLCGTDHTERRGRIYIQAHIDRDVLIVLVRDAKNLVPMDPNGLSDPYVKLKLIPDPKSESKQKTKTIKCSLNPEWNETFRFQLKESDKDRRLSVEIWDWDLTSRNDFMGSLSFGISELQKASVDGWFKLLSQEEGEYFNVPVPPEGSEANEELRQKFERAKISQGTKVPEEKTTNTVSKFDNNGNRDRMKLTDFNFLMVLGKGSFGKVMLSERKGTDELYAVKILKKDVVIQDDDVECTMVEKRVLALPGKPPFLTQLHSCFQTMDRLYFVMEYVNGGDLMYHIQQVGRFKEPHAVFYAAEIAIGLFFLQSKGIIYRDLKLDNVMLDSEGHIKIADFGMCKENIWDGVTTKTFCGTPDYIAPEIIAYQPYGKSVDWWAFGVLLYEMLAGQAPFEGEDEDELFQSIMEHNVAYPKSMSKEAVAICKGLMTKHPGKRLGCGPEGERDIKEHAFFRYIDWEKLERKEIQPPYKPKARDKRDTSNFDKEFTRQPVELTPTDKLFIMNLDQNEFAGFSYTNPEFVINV

[25] = molecular target: Hepatocyte growth factor receptor (Homo sapiens) (UniProt P08581); test: Inhibition of MET (unknown origin) at 10 uM by [33P]-ATP radiometric assay; summary of the method: as §3
[26] = molecular target: Fibroblast growth factor receptor 1 (Homo sapiens) (UniProt P11362); test: Inhibition of FGFR1 (unknown origin) at 10 uM by [33P]-ATP radiometric assay; summary of the method: as §3
Sequence of Fibroblast growth factor receptor 1 (Homo sapiens) (P11362 22-822 limits assumed): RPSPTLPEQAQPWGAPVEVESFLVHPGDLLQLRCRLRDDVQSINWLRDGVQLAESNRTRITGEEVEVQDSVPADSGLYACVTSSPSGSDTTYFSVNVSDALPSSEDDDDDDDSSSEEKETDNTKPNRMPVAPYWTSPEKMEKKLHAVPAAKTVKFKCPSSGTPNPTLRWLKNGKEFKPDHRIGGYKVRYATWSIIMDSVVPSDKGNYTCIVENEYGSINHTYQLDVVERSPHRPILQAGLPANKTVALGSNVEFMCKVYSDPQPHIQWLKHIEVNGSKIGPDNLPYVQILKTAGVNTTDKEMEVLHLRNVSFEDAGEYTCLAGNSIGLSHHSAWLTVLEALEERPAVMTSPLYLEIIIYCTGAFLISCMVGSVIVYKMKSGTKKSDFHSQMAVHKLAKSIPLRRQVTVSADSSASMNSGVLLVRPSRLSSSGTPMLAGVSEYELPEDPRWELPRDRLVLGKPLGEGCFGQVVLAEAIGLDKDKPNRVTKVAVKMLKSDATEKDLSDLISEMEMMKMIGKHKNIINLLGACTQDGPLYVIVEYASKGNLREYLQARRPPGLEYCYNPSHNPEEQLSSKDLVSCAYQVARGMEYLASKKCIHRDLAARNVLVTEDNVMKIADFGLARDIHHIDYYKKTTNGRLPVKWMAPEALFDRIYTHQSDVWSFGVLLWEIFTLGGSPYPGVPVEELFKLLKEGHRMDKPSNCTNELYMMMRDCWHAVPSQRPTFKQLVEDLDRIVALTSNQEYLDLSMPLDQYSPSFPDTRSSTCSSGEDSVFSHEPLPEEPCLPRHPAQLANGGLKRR

[27] = molecular target: Casein kinase I isoform alpha (Homo sapiens) (UniProt P48729); test: Inhibition of CK1alpha1 (unknown origin) at 10 uM by [33P]-ATP radiometric assay; summary of the method: as §3
Sequence of Casein kinase I isoform alpha (Homo sapiens) (P48729 2-337 limits assumed): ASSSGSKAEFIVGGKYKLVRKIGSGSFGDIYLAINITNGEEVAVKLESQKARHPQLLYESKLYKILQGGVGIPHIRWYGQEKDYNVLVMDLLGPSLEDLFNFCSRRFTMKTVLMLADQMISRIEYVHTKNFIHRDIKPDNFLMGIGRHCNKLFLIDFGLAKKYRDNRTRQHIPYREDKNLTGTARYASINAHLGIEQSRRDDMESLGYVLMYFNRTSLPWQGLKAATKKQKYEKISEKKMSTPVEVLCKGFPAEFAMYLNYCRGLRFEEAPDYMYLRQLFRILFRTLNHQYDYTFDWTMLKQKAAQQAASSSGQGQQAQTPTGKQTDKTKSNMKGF

[28] = molecular target: Calcium/calmodulin-dependent protein kinase type 1 (Homo sapiens) (UniProt Q14012); test: Inhibition of CAMK1 (unknown origin) at 10 uM by [33P]-ATP radiometric assay; summary of the method: as §3
[29] = molecular target: Activin receptor type-2A (Homo sapiens) (UniProt P27037); test: Inhibition of ACVR2A (unknown origin) at 10 uM by [33P]-ATP radiometric assay; summary of the method: as §3
[30] = molecular target: Calcium/calmodulin-dependent protein kinase type II subunit alpha (Homo sapiens) (UniProt Q9UQM7); test: Inhibition of CAMK2-alpha (unknown origin) at 10 uM by [33P]-ATP radiometric assay; summary of the method: as §3
Sequence of Calcium/calmodulin-dependent protein kinase type II subunit alpha (Homo sapiens) (Q9UQM7 whole entry): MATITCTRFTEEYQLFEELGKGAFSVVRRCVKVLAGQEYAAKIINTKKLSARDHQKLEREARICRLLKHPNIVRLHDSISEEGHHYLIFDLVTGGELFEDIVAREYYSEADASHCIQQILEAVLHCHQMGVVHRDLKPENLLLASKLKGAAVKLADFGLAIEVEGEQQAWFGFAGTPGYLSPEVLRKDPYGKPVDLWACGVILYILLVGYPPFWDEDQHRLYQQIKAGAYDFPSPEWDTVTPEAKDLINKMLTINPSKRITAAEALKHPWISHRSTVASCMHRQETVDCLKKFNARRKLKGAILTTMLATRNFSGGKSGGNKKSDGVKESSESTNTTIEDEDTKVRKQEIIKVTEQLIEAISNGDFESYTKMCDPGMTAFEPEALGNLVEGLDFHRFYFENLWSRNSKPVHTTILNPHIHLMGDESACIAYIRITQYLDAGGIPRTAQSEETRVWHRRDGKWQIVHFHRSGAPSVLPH

[31] = molecular target: Mast/stem cell growth factor receptor Kit (Homo sapiens) (UniProt P10721); test: Inhibition of c-KIT (unknown origin) at 10 uM by [33P]-ATP radiometric assay
Summary of the method: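 Radiometric kinase profiling: purified recombinant kinase (~10–50 nM final) with substrate, assay buffer and compound at 10 µM (control 10% DMSO). Started with 33P-ATP (50 µM stock, 0.8 µCi), run 30 min at ambient temperature, then spotted onto P81 phosphocellulose and washed in 1% phosphoric acid.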

[32] = molecular target: Cyclin-dependent kinase 16 (Homo sapiens) (UniProt Q00536); test: Inhibition of CDK16 (unknown origin) at 10 uM by [33P]-ATP radiometric assay; summary of the method: as §3
Sequence of Cyclin-dependent kinase 16 (Homo sapiens) (Q00536 whole entry): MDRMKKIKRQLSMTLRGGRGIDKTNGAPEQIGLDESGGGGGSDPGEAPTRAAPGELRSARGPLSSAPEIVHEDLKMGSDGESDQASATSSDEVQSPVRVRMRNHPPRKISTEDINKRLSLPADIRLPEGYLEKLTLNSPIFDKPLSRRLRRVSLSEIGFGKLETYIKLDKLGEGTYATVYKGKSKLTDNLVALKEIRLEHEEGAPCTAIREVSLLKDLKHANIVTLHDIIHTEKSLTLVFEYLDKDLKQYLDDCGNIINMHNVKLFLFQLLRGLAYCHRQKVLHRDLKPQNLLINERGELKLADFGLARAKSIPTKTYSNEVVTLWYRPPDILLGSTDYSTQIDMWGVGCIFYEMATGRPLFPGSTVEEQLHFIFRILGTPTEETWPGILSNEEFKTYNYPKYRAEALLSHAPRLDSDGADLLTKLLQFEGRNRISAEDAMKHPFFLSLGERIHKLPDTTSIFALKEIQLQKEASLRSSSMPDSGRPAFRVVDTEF

[33] = molecular target: Vascular endothelial growth factor receptor 1 (Homo sapiens) (UniProt P17948); test: Inhibition of FLT1 (unknown origin) at 10 uM by [33P]-ATP radiometric assay; summary of the method: as §3
[34] = molecular target: Epidermal growth factor receptor (Homo sapiens) (UniProt P00533); test: Inhibition of EGFR (unknown origin) at 10 uM by [33P]-ATP radiometric assay; summary of the method: as §3
Sequence of Epidermal growth factor receptor (Homo sapiens) (P00533 whole entry): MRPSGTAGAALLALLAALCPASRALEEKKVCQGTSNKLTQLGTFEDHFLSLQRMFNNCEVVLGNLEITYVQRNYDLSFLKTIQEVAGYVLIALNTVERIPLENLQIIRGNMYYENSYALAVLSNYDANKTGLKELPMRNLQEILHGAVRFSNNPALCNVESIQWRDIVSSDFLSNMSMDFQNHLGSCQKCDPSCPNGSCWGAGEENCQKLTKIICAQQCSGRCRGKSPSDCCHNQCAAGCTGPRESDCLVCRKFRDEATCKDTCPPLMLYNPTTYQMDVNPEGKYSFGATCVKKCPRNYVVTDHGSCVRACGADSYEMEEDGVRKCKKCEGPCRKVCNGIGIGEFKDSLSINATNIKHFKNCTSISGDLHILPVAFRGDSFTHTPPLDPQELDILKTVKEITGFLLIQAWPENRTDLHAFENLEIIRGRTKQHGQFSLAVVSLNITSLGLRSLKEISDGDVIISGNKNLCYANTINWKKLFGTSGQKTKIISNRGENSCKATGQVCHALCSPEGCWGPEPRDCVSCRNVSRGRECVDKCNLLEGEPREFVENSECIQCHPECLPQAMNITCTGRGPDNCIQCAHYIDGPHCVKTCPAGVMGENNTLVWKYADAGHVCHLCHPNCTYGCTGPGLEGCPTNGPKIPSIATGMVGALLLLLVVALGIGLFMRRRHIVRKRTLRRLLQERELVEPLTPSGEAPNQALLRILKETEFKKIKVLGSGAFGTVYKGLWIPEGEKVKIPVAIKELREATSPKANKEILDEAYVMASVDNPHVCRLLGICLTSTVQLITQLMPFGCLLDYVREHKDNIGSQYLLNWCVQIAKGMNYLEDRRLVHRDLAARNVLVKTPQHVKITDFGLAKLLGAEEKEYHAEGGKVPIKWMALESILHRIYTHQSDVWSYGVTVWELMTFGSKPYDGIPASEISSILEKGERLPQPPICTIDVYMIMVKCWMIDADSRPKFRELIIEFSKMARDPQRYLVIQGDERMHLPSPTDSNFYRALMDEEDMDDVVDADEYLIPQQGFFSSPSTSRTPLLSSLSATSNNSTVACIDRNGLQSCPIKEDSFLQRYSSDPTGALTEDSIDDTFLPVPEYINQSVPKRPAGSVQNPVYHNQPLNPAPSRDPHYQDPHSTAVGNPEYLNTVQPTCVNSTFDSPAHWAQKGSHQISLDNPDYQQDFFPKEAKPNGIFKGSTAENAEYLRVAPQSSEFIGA

[35] = molecular target: Mitogen-activated protein kinase 3 (Homo sapiens) (UniProt P27361); test: Inhibition of ERK1 (unknown origin) at 10 uM by [33P]-ATP radiometric assay; summary of the method: as §3
Sequence of Mitogen-activated protein kinase 3 (Homo sapiens) (P27361 whole entry): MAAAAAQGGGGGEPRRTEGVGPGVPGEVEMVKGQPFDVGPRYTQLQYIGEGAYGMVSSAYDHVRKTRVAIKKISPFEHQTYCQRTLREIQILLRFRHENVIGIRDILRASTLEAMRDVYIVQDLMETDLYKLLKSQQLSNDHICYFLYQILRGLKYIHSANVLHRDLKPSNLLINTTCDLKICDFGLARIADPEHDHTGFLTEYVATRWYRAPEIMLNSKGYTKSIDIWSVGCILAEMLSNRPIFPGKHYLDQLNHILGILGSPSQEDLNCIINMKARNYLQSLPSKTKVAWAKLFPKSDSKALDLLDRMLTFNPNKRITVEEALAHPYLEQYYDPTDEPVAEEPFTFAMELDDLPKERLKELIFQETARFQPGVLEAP

[36] = molecular target: Focal adhesion kinase 1 (Homo sapiens) (UniProt Q05397); test: Inhibition of FAK (unknown origin) at 10 uM by [33P]-ATP radiometric assay; summary of the method: as §3
[37] = molecular target: Receptor tyrosine-protein kinase erbB-2 (Homo sapiens) (UniProt P04626); test: Inhibition of HER2 (unknown origin) at 10 uM by [33P]-ATP radiometric assay; summary of the method: as §3
[38] = molecular target: Cyclin-dependent kinase 1/Cyclin A1 (Homo sapiens) (UniProt P06493+P78396); test: Inhibition of CDK1/cyclin A1 (unknown origin) at 10 uM by [33P]-ATP radiometric assay; format: protein-complex assay; summary of the method: as §3

Row | SMILES | viability at 10 µM [1] [%] | IC50 [2] [nM] | Activity [3] [%] | IC50 [4] [nM] | Activity [5] | Activity [6] [%] | Activity [7] [%] | Activity [9] [%] | Activity [10] [%] | viability at 1 µM [11] [%] | viability at 5 µM [12] [%] | IC50 [13] [nM] | Activity [14] [%] | IC50 [15] [nM] | Activity [16] [%] | fold change (FC) [17] | IC50 [18] [nM] | Activity [19] [%] | Activity [20] [%] | inhibition [23] [%] | further results
1 | O=c1[nH]c(NCc2ccc(CN3CCOCC3)cc2)nc2nc3ccc(Cl)cc3nc12 | 58 | > 50000 | 16.4 | 40200 | Dose-dependent effect | 3.2 | 14 | 6.3 | 19.3 | 82.6 | 74.1 | 200 | 4 | 310 | 2.9 | 2 | 190 | 7.8 | 11.2 | – | Ratio [8]: 7
2 | COc1ccc2nc3nc(NCc4ccc(CN(C)C)cc4)[nH]c(=O)c3nc2c1 | 60 | > 50000 | 12 | > 50000 | Dose-dependent effect | 4.8 | 17 | 5.9 | 22.1 | 67.3 | 67.4 | 550 | 7.7 | 1300 | 16.2 | 2 | 700 | 7.9 | 11.7 | – | –
3 | CC(Nc1nc2nc3ccccc3nc2c(=O)[nH]1)c1ccccc1 (stereo not given) | 45.8 | > 50000 | 32 | > 50000 | – | 10.5 | 14.1 | 7.9 | 14.4 | 63.4 | 71.2 | 160 | 5.1 | 140 | 4 | – | 340 | 9.7 | 22.1 | – | fold change (FC) [21]: 13; fold change (FC) [22]: >2
4 | COc1ccc(CCN2CCC(Nc3nc4nc5ccc(C)cc5nc4c(=O)[nH]3)CC2)cc1 | 44.6 | > 50000 | 30 | > 50000 | Dose-dependent effect | 13.3 | 18 | 4.8 | 20.7 | 66.7 | 64.1 | 160 | 3.6 | 170 | 7.6 | 2 | 200 | 14.1 | 12.4 | 10 | fold change (FC) [21]: 12; inhibition [24]: 7%; inhibition [25]: 7%; inhibition [26]: 1%; inhibition [27]: 9%; inhibition [28]: 19%; inhibition [29]: -5%; inhibition [30]: 4%; inhibition [31]: -7%; inhibition [32]: 18%; inhibition [33]: -5%; inhibition [34]: -2%; inhibition [35]: 8%
5 | COc1ccc2nc3nc(NCc4ccc(CN5CCN(C)CC5)cc4)[nH]c(=O)c3nc2c1 | 72.2 | > 50000 | 5.4 | – | – | 3.7 | 5 | 16.3 | 6.2 | 78.4 | 72.3 | 40 | 18.6 | 50 | 9.7 | – | 50 | 4.1 | 8.1 | -7 | inhibition [24]: -7%; inhibition [25]: 2%; inhibition [26]: 8%; inhibition [36]: -10%; inhibition [37]: -2%; inhibition [27]: -1%; inhibition [28]: 19%; inhibition [29]: -6%; inhibition [30]: 8%; inhibition [31]: -9%; inhibition [32]: 12%; inhibition [33]: 12%; inhibition [34]: 25%; inhibition [35]: 7%
6 | O=c1[nH]c(NCc2ccc(CN3CCCCC3)cc2)nc2nc3ccccc3cc12 | – | 9970 | – | 39000 | – | – | – | – | – | – | – | 11600 | – | 13000 | – | – | 10100 | – | – | -7 | inhibition [24]: 4%; inhibition [25]: 0%; inhibition [26]: -4%; inhibition [38]: 18%; inhibition [37]: 33%; inhibition [27]: -6%; inhibition [28]: 5%; inhibition [30]: 1%; inhibition [31]: 32%; inhibition [32]: -5%; inhibition [34]: -3%; inhibition [35]: -1%
